Assay results as given in ChEMBL document CHEMBL3593245 (J Med Chem, 2015).
≈ marks a conversion by molar mass, not a printed value.

Key:
[1] = target: T1, Rap guanine nucleotide exchange factor 3 (Homo sapiens, UniProt O95398); experiment: Antagonist activity at human recombinant EPAC1 assessed as inhibition of Rap1b-bGDP exchange activity
T1 sequence (O95398 whole entry): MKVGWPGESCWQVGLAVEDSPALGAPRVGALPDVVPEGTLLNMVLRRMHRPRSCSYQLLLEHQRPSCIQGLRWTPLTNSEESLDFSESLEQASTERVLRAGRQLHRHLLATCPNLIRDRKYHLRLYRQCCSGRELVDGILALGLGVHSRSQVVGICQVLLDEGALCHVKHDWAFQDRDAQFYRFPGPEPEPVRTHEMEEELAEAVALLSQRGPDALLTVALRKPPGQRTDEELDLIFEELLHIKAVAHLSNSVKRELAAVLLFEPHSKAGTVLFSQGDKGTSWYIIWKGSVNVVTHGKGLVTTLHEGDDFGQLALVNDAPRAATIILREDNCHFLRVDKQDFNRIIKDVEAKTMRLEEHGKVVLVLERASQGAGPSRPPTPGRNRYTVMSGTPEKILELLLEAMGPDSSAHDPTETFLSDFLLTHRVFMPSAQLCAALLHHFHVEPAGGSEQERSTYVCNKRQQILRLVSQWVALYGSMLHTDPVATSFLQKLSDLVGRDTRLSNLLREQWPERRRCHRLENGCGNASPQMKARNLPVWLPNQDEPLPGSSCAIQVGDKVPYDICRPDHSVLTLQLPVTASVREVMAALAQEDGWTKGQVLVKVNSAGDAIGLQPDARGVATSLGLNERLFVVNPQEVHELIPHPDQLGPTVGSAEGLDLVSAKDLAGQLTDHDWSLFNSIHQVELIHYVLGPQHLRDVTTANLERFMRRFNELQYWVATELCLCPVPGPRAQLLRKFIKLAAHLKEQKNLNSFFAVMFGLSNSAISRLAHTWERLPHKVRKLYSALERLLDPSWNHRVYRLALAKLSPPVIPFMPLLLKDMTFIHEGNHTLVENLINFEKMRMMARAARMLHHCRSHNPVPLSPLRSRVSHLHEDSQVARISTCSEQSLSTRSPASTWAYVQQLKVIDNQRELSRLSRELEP

[2] = target: T2, Rap guanine nucleotide exchange factor 4 (Mus musculus) (UniProt Q9EQZ6); experiment: Ratio of cAMP IC50 to compound IC50 for displacement of 8-NBD-cAMP from mouse recombinant EPAC2 by fluorescence assay
T2 sequence (whole entry): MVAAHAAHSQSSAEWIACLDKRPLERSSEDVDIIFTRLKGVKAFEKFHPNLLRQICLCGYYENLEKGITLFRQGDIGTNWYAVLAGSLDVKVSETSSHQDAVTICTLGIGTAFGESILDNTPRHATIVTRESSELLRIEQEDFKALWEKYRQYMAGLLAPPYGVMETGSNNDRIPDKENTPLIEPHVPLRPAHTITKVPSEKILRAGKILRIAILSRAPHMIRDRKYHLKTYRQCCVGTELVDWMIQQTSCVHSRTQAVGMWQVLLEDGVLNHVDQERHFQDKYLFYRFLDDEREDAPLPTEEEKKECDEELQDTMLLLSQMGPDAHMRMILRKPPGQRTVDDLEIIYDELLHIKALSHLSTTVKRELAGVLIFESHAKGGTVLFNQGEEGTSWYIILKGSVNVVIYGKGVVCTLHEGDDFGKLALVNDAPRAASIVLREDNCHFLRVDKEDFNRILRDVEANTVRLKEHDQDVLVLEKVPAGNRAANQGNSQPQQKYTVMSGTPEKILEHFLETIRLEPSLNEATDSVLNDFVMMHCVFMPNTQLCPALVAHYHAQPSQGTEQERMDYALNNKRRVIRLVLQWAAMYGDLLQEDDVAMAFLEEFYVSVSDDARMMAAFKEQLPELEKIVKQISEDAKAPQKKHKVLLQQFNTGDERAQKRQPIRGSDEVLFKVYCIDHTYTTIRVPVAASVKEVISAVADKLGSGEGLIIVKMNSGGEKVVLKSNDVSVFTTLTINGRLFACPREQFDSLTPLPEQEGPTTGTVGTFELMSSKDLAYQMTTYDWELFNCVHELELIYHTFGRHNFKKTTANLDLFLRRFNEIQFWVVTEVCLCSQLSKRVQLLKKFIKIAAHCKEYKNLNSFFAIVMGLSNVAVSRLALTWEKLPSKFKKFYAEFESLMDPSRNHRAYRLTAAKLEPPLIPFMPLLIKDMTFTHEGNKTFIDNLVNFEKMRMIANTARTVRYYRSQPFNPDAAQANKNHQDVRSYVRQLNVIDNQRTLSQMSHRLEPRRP

[3] = target: T3, Rap guanine nucleotide exchange factor 4 (Mus musculus, UniProt Q9EQZ6); experiment: Displacement of 8-NBD-cAMP from mouse recombinant EPAC2 by fluorescence assay
T3 sequence (Q9EQZ6 whole entry): T2 sequence (whole entry)

[4] = […] solubility of the compound in water after 24 hrs by HPLC analysis; assay type: physicochemical; details: for solubility: buffer, 24 h
[5] = […] solubility of the compound in ethanol after 24 hrs by HPLC analysis; assay type: physicochemical
Method in brief: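 10–15 mg of solid added to 0.1–0.6 mL ethanol, shaken 24 h at 25 °C, then centrifuged and filtered. Supernatant (5 μL) injected on C18 reverse-phase HPLC with UV detection at 270 and 254 nm. Quantified by one-point calibration against standards of known concentration.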

[6] = target: T1, Rap guanine nucleotide exchange factor 3; experiment: Antagonist activity at EPAC1 (unknown origin) assessed as cAMP-induced guanine nucleotide exchange factor activity

Row | SMILES | IC50 [1] [µM] | Ratio IC50 [2] | IC50 ([3]; read-out: IC50) [µM] | IC50 [3] | other results
1 | N#C/C(=N\Nc1cc(Cl)cc(Cl)c1)C(=O)c1cc(C2CCCCC2)on1 | 2.6 |  |  |  | 
2 | CC(C)(C)c1cc(C(=O)/C(C#N)=N/Nc2cc(Cl)ccc2Cl)no1 |  | 4.4 |  |  | 
3 | CC(C)(C)c1cc(C(=O)/C(C#N)=N/Nc2cccc([N+](=O)[O-])c2)no1 |  | 1 | 31.3 |  | 
4 | CC(C)(C)c1cc(C(=O)Nc2cccc(Cl)c2)no1 |  |  |  | Not Active | 
5 | CC(C)(C)c1cc(C(=O)/C(C#N)=N/Nc2cc(F)c(F)c(F)c2)no1 | 8.9 |  |  |  | solubility [4]: 0.216 mM (≈ 75.7 µg/mL); solubility at 24 h [5]: 81.6 mM (≈ 28600 µg/mL)
6 | CC(C)(C)c1cc(C(=O)/C(C#N)=N/Nc2cccc(C#N)c2)no1 |  |  | 67.8 |  | 
7 | N#C/C(=N\Nc1cc(Cl)c(Cl)c(Cl)c1)C(=O)c1cc(C2CC2)on1 | 4.1 |  |  |  | 
8 | N#C/C(=N\Nc1cc(Cl)c(Cl)c(Cl)c1)C(=O)c1cc(-c2ccccc2)on1 |  |  |  | Not Active | 
9 | Cc1cc(C(=O)/C(C#N)=N/Nc2cccc(Cl)c2)no1 |  |  |  | Not Active | 
10 | CCOC(=O)c1cccc(N/N=C(\C#N)C(=O)c2cc(C(C)(C)C)on2)c1 |  |  | 71.4 |  | 
11 | CC(C)(C)c1cc(C(=O)/C(C#N)=N/Nc2cccc(Cl)c2Cl)no1 |  | 0.9 |  |  | 
12 | CC(C)(C)c1cc(C(=O)/C(C#N)=N/Nc2ccccc2Cl)no1 |  | 1.1 |  |  | 
13 | CC(C)(C)c1cc(C(=O)/C(C#N)=N/Nc2ccc(Cl)c(Cl)c2)no1 |  | 10.7 |  |  | 
14 | CC(C)(C)c1cc(C(=O)/C(C#N)=N/Nc2cccc(CO)c2)no1 |  |  |  | Not Active | 
15 | CC(C)(C)c1cc(C(=O)/C(C#N)=N/Nc2cc(Cl)cc(C(F)(F)F)c2)no1 | 5.7 |  | 1.6 |  | solubility at 24 h [5]: 36.6 mM (≈ 14600 µg/mL)
16 | CC(C)(C)c1cc(C(=O)/C(C#N)=N/Nc2cc(F)cc(Cl)c2)no1 | 11.6 | 12.8 | 2.5 |  | 
17 | Cc1cc(NC(=O)/C(C#N)=N/Nc2cccc(Cl)c2)no1 |  |  |  | Not Active | 
18 | CC(C)(C)c1cc(C(=O)/C(C#N)=N/Nc2ccc(Cl)cc2)no1 |  | 1.2 |  |  | 
19 | N#C/C(=N\Nc1cccc(Cl)c1)C(=O)c1cc(C2CCCCC2)on1 |  | 2.8 | 11.3 |  | 
20 | CC(C)(C)c1cc(C(=O)/C(C#N)=N/Nc2cc(C(F)(F)F)cc(C(F)(F)F)c2)no1 | 5.7 |  | 6.4 |  | solubility [4]: 0.968 mM (≈ 418 µg/mL); solubility at 24 h [5]: > 347 mM

Row | SMILES | IC50 [1] [µM] | Ratio IC50 [2] | IC50 ([3]; read-out: IC50) [µM] | IC50 [3] | other results
21 | N#C/C(=N\Nc1cc(Cl)c(Cl)c(Cl)c1)C(=O)c1cc(C2CCCCC2)on1 | 4 |  |  |  | solubility [4]: 0.0237 mM (≈ 10.1 µg/mL); solubility at 24 h [5]: 8.5 mM (≈ 3620 µg/mL)
22 | CC(C)(C)c1cc(NC(=O)c2cccc(Cl)c2)no1 |  |  |  | Not Active | 
23 | CC(C)(C)c1cc(NC(=O)/C(C#N)=N/Nc2cccc(Cl)c2)no1 |  |  |  | Not Active | 
24 | N#C/C(=N\Nc1cccc(Cl)c1)C(=O)c1cc(-c2ccccc2)on1 |  |  |  | Not Active | 
25 | N#C/C(=N\Nc1cccc(Cl)c1)C(=O)c1cc(C2CC2)on1 |  |  | 60 |  | 
26 | CC(C)(C)c1cc(C(=O)/C(C#N)=N/Nc2ccc(Cl)c(C(F)(F)F)c2)no1 | 9.7 |  |  |  | 
27 | CC(C)(C)c1cc(C(=O)/C(C#N)=N/Nc2cc(Cl)cc(Cl)c2)no1 |  | 16.8 |  |  | 
28 | COc1cccc(N/N=C(\C#N)C(=O)c2cc(C(C)(C)C)on2)c1 |  |  |  | Not Active | 
29 | CC(C)(C)c1cc(NC(=O)Nc2cccc(Cl)c2)no1 |  |  |  | Not Active | 
30 | CC(C)(C)c1cc(C(=O)/C(C#N)=N/Nc2cc(F)cc(F)c2)no1 |  | 6 | 5.3 |  | 
31 | CC(=O)c1cccc(N/N=C(\C#N)C(=O)c2cc(C(C)(C)C)on2)c1 |  |  |  | Not Active | 
32 | CC(C)(C)c1cc(C(=O)/C(C#N)=N/Nc2ccccc2)no1 |  | 0.5 |  |  | 
33 | CC(C)(C)c1cc(C(=O)/C(C#N)=N/Nc2ccc(C(F)(F)F)c(Cl)c2)no1 | 4.3 |  |  |  | 
34 | CC(C)(C)c1cc(C(=O)/C(C#N)=N/Nc2cccc(Cl)c2)no1 | 10.8 |  |  |  | solubility at 24 h ([4]; water): 0.018 mM (≈ 5.95 µg/mL); IC50 [6]: 10.8 µM; solubility at 24 h [5]: 45.3 mM (≈ 15000 µg/mL)
35 | CC(C)(C)c1cc(-c2n[nH]c(N)c2/N=N/c2cccc(Cl)c2)no1 |  |  |  | Not Active | 
36 | CC(C)(C)c1cc(C(=O)N/N=C/c2cccc(Cl)c2)no1 |  |  |  | Not Active | 
37 | CC(C)(C)c1cc(C(=O)/C(C#N)=N/Nc2ccc(F)c(Cl)c2)no1 | 7.8 | 11.9 | 2.7 |  | solubility [4]: 0.2368 mM (≈ 82.6 µg/mL); solubility at 24 h [5]: 23.5 mM (≈ 8200 µg/mL)
38 | CC(C)(C)c1cc(C(=O)/C(C#N)=N/Nc2cc(Cl)c(Cl)c(Cl)c2)no1 | 2.4 |  | 0.9 |  | solubility [4]: 0.0318 mM (≈ 12.7 µg/mL); solubility at 24 h [5]: 10.9 mM (≈ 4360 µg/mL)
39 | CC(C)(C)c1cc(C(=O)/C(C#N)=N/Nc2ccc(Cl)c(F)c2)no1 |  | 7.4 | 4.3 |  | 
